In one data set the test system is Trichophyton verrucosum. Kind of data set: In vitro antifungal activity against Trichophyton verrucosum after 7 days by serial dilution method. Format: functional. The following applies: 168 h.
The test system of data set [1] is Staphylococcus aureus. Kind of data set: In vivo anti-virulence activity against Staphylococcus aureus Newman infected in BALB/c mouse model assessed as reduction in bacterial load in heart at 0.1 mg bid for 3.5 days administered intraperitoneally 6 hrs post infection by serial dilution method. Format: functional, organism-based. In a few lines:
(§1)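 Mice (n=10 per group) got 2.3 × 10^7 CFU S. aureus Newman by retro-orbital injection. Compound was given intraperitoneally b.i.d., either 24 h before infection (4.5 d) or 6 h after infection (3.5 d). Mice were sacrificed after 4.5 d and CFU counted in kidneys and hearts. Groups were compared by two-tailed Mann-Whitney test.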

The target of data set [2] is T1, 4,4'-diapophytoene desaturase (4,4'-diaponeurosporene-forming) (Staphylococcus aureus (strain MW2), UniProt Q8NUQ6).
T1 sequence (Q8NUQ6 whole entry): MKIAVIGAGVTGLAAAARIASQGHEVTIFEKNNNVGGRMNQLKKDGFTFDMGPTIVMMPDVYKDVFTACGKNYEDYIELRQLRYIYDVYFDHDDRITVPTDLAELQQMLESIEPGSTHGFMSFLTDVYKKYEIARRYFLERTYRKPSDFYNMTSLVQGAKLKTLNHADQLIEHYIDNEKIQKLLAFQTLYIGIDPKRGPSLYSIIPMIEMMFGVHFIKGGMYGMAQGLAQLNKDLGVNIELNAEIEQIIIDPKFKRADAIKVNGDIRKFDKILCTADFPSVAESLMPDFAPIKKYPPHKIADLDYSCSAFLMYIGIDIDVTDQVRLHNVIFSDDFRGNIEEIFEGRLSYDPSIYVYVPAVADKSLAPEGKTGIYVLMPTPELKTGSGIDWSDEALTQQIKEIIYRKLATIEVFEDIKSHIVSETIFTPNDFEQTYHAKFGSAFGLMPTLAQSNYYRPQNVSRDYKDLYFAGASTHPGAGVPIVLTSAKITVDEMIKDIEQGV
The data set can be described thus: Inhibition of CrtN in methicillin-resistant Staphylococcus aureus USA400 MW2 assessed as reduction in staphyloxanthin levels after 48 hrs by spectrophotometric method-based pigment inhibition assay. The arrangement: species or system Staphylococcus aureus subsp. aureus MW2.

For another data set, the system named is Liver. Kind of data set: In-vitro intrinsic clearance in human liver microsomes at 2 uM after 60 mins in presence of NADPH by LC-MS/MS method. Format: ADME, microsome. The following applies: 1 h. For orientation: Liver microsomes are vesicles of endoplasmic reticulum, rich in cytochrome P450 enzymes.
Data set [3] relates to Staphylococcus aureus. Kind of data set: In vivo anti-virulence activity against Staphylococcus aureus Newman infected in BALB/c mouse model assessed as reduction in bacterial load in kidneys at 0.4 mg bid for 4.5 days administered intraperitoneally 24 hrs prior to infection by serial dilution method. The class given is functional, organism-based. In a few lines:
as §1

Data set [4] has as its system Staphylococcus aureus. Kind of data set: In vivo anti-virulence activity against methicillin-resistant Staphylococcus aureus NRS271 infected in BALB/c mouse model assessed as reduction in bacterial load in heart at 0.1 mg bid for 4.5 days administered intraperitoneally 24 hrs prior to infection by serial dilution method. Further details: scale not given: the % may be the effect or the level left. Format: functional. In short, it runs like this:
(§2)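 Mice (n=10 per group) infected retro-orbitally with S. aureus Mu50 (1.1 × 10^9 or 1.3 × 10^9 CFU) or NRS271 (2.3 × 10^8 CFU). Compound given i.p. b.i.d., either 6 h after infection for 3.5 d or 24 h before infection for 4.5 d. Mice killed after 4.5 d; log10 CFU per organ counted in kidneys and hearts. Two-tailed Mann−Whitney test.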

The nature of data set [5]: Cytotoxicity against HEK293 cells after 43 hrs by Alamar blue dye-based fluorescence assay. Particulars: human. The class given is cell-based. (Alamar Blue is a resazurin reagent that responds to reducing activity.)
For data set [6], the system named is Staphylococcus aureus. Kind of data set: In vivo anti-virulence activity against methicillin-resistant Staphylococcus aureus Mu50 infected in BALB/c mouse model assessed as reduction in bacterial load in kidneys at 0.4 mg bid for 4.5 days administered intraperitoneally 24 hrs prior to infection by serial dilution method. Format: functional. Further details: scale not given: the % may be the effect or the level left. In a few lines: as §2

In data set [7] the target is T2, 4,4'-diapophytoene desaturase (4,4'-diaponeurosporene-forming) (Staphylococcus aureus (strain Newman), UniProt O07855).
T2 sequence (O07855 whole entry): T1 sequence (Q8NUQ6 whole entry) with Q500R
Kind of data set: Inhibition of CrtN in Staphylococcus aureus Newman after 12 resistant development passages under 0.15% v/v H2O2 assessed as reduction in staphyloxanthin levels under IC90 level after 48 hrs by spectrophotometric method-based pigment inhibition assay. The arrangement: species or system Staphylococcus aureus subsp. aureus str. Newman.

Data set [8] concerns Staphylococcus aureus. The data set can be described thus: In vivo anti-virulence activity against Staphylococcus aureus Newman infected in BALB/c mouse model assessed as reduction in bacterial load in heart at 0.1 mg bid for 4.5 days administered intraperitoneally 24 hrs prior to infection by serial dilution method. The class given is functional, organism-based. In a few lines: as §1

The subject of data set [9] is Staphylococcus aureus. Kind of data set: In vivo anti-virulence activity against methicillin-resistant Staphylococcus aureus Mu50 infected in BALB/c mouse model assessed as reduction in bacterial load in kidneys at 0.4 mg bid for 3.5 days administered intraperitoneally 6 hrs post infection by serial dilution method. Format: functional. Further details: scale not given: the % may be the effect or the level left. In short, it runs like this: as §2

Another data set relates to HepG2. Kind of data set: Cytotoxicity against human HepG2 cells after 43 hrs by Alamar blue dye-based fluorescence assay. The following applies: HepG2, 43 h. The class given is cell-based.
Data set [10] has as its system Staphylococcus aureus. Kind of data set: In vivo anti-virulence activity against methicillin-resistant Staphylococcus aureus NRS271 infected in BALB/c mouse model assessed as reduction in bacterial load in heart at 0.4 mg bid for 3.5 days administered intraperitoneally 6 hrs post infection by serial dilution method. The class given is functional. The arrangement: scale not given: the % may be the effect or the level left. In short, it runs like this:
as §2

The target in data set [11] is T3, 4,4'-diapophytoene desaturase (4,4'-diaponeurosporene-forming) (Staphylococcus aureus (strain Mu50 / ATCC 700699), UniProt Q99R76).
T3 sequence (Q99R76 whole entry): T1 sequence (Q8NUQ6 whole entry) with Q500R
The data set can be described thus: Inhibition of CrtN in methicillin-resistant Staphylococcus aureus Mu50 assessed as reduction in staphyloxanthin levels after 48 hrs by spectrophotometric method-based pigment inhibition assay. The arrangement: species or system Staphylococcus aureus subsp. aureus Mu50.

For data set [12], the system named is Staphylococcus aureus. Kind of data set: In vivo anti-virulence activity against methicillin-resistant Staphylococcus aureus NRS271 infected in BALB/c mouse model assessed as reduction in bacterial load in kidneys at 0.1 mg bid for 4.5 days administered intraperitoneally 24 hrs prior to infection by serial dilution method. Format: functional. Further details: scale not given: the % may be the effect or the level left. In a few lines: as §2

In the next data set the test system is Nannizzia gypsea. The data set can be described thus: In vitro antifungal activity against Microsporum gypseum after 7 days by serial dilution method. Format: functional. The following applies: 168 h.
In data set [13] the test system is Staphylococcus aureus. Kind of data set: In vivo anti-virulence activity against methicillin-resistant Staphylococcus aureus NRS271 infected in BALB/c mouse model assessed as reduction in bacterial load in heart at 0.1 mg bid for 3.5 days administered intraperitoneally 6 hrs post infection by serial dilution method. Format: functional. Further details: scale not given: the % may be the effect or the level left. In short, it runs like this: as §2

Data set [14] deals with Trichophyton mentagrophytes. The data set can be described thus: In vitro antifungal activity against Trichophyton mentagrophytes after 7 days by serial dilution method. The class given is functional. The following applies: 168 h.
For data set [15], the system named is Staphylococcus aureus. The data set can be described thus: Antibacterial activity against methicillin-resistant Staphylococcus aureus NRS271 assessed as change in bacterial growth at 0.2 mM […]. The class given is functional.

Changes are numbered by the printed parent chain. The source made the active and inactive calls. The rule behind the calls is not given here.

What is called MIC80 is an inhibitory concentration at the 80% level, which refers to growth in some studies and to a panel of isolates in others. Broadly, the IC50 is the concentration needed to halve the response being measured. What is called CC50 is the concentration giving 50% cytotoxicity. As to `CN(C/C=C/c1ccc(-c2ccccc2)cc1)Cc1coc2ccccc12.Cl`, the MIC80 in the data set on Trichophyton verrucosum was more than 64 µg/mL; against Nannizzia gypsea it was 32 µg/mL; in data set [14], more than 64 µg/mL. The result in the data set on Staphylococcus aureus [1], in the data set on Staphylococcus aureus [3] and in the data set on Staphylococcus aureus [8] was Active. The IC50 in data set [2] was determined as 7.9 nM; in data set [7], 1.8 nM; in the data set with HepG2, 106000 nM; in data set [11], 0.8 nM. In addition, the CLH in the data set with Liver stood at 1230 µL/min/mg. The Activity in the data set on Staphylococcus aureus [4], with Staphylococcus aureus [6], with Staphylococcus aureus [9], in the data set on Staphylococcus aureus [10], in the data set with Staphylococcus aureus [12] and in the data set with Staphylococcus aureus [13] was more than 95% throughout. The CC50 at 43 h in [5] stood at 48100 nM. Also, in the data set with Staphylococcus aureus [15], the outcome was inactive.
Consider `CN(C/C=C/c1ccc(-c2ccccc2)cc1)Cc1cccc2cc[nH]c12.Cl`, for which the MIC80 (in the data set on Trichophyton verrucosum; against Nannizzia gypsea; in data set [14]) was more than 64 µg/mL throughout. The result with Staphylococcus aureus [1], in the data set with Staphylococcus aureus [3], in the data set with Staphylococcus aureus [8] and in the data set with Staphylococcus aureus [15] was inactive. Besides, the IC50 is 8 nM in data set [2], 2.6 nM in [7], 21900 nM in the data set with HepG2 and 0.4 nM in [11]. For the same compound, the CLH in the data set with Liver was 20 µL/min/mg. The Activity in the data set with Staphylococcus aureus [4], in the data set on Staphylococcus aureus [6], with Staphylococcus aureus [9], in the data set with Staphylococcus aureus [10], with Staphylococcus aureus [12] and in the data set on Staphylococcus aureus [13] was more than 95% in each case. In [5], this compound registered a CC50 at 43 h of 26500 nM.

Values taken from ChEMBL document CHEMBL4024779, “Novel Terminal Bipheny-Based Diapophytoene Desaturases (CrtN) Inhibitors as Anti-MRSA/VISR/LRSA Agents with Reduced hERG Activity” (J Med Chem, 2018).
